Screens (PubChem)
PfHsp90 set2: growth inhibition of PfHsp90-expressing yeast, primary screen, antimalarial PfHsp90 inhibitor project, S. cerevisiae, BacTiter-Glo luminescence, single point, set 2; AID 504621, 2011; BacTiter-Glo ATP, 48 h; yeast lacking PDR1 and PDR3 efflux regulators; hit rate 0.32% among 310,000; inhibition, % at 9.4 µM;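 active means every replicate shows inhibition above about 80%, whatever the replicate mean, limit read from the data; inconclusive means mean inhibition reaches the set limit but some replicate falls short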
HIV Env fusion: inhibitors of HIV-1 Env-driven cell-cell fusion, primary screen, HeLa-JRFL effector, CEM21 target cells, luciferase; inhibition, % at 12.3 µM; hit rate 1.1% among 360,000; AID 651610, 2012;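 active means mean replicate inhibition score of at least 50 and every replicate individually at or above 50; inconclusive means only one of the two criteria met; inactive means mean below 50 and not all replicates reaching 50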
Arr AP2 block: inhibitors of beta-arrestin/AP2 binding, primary screen, biochemical, GPCR trafficking, flow cytometry | FITC-arrestin peptide / GST-AP2 beads; AP2 beta2 appendage carries R879A mutation | inhibition, % at 10 µM | hit rate 0.31% among 340,000;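 active means inhibition above a set limit, near 3 SD of compounds lacking own fluorescence, cut at about 54% in these data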
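System: GST-AP2 R879A glutathione beads | Also added: FITC-arrestin peptide, 50 nM | Times: 12 min plus 1 h, RT | Signal: Bead flow cytometry, FITC channel | Buffer or medium: PBS with 0.05% Tween 20 and 0.1% BSA | Read-out basis: Percent drop in bead-associated FITC signal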
N-glyco inh: increase of ERlucT glycosylation luciferase signal, primary screen, N-linked glycosylation inhibitor project, D54 ERlucT cells, luminescence, set 2. D54 ERlucT glycosylation luciferase reporter, 24 h; percent of 100 nM tunicamycin response. reporter increase, % at 12.5 µM. hit rate 0.23% among 360,000. AID 588692, 2011;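 active means mean luciferase reporter signal, scaled so untreated is 0 and the glycosylation-blocking control 100, at or above a set limit in every replicate; inconclusive means mean reaches the limit but not every replicate does; inactive means mean below the limit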;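 further: luciferase carries N-glycosylation sites so blocking glycosylation raises the light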
PAX8 inh HTS: inhibitors of PAX8-driven TPO luciferase reporter, primary screen, RMG-I cells, single concentration | SteadyGlo, 24 h | inhibition, % at 12.6 µM | hit rate 1.2% among 360,000 | AID 652154, 2013;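 active means mean replicate inhibition at least 60% with every replicate also reaching 60%; inconclusive means only one of the two criteria is met; inactive means mean below 60% and not all replicates reaching 60%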;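 further: luciferase light reporting Pax8 driven TPO promoter activity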
Rtt109 Vps75: inhibitors of C. albicans Rtt109/Vps75 HAT, primary screen, biochemical, ThioGlo CoA-SH fluorescence, plate reader; Histone acetyltransferase RTT109 (Candida albicans (strain SC5314 / ATCC MYA-2876)), …; purified Rtt109/Vps75, 4 h; inhibition, % at 34.9 µM; AID 540336, 2011; hit rate 0.16% among 330,000;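 active means inhibition of at least 50% in every replicate; inconclusive means best replicate reaches 50% inhibition but some replicates fall short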
Target sequence (Q5AAJ8 whole entry, looked up): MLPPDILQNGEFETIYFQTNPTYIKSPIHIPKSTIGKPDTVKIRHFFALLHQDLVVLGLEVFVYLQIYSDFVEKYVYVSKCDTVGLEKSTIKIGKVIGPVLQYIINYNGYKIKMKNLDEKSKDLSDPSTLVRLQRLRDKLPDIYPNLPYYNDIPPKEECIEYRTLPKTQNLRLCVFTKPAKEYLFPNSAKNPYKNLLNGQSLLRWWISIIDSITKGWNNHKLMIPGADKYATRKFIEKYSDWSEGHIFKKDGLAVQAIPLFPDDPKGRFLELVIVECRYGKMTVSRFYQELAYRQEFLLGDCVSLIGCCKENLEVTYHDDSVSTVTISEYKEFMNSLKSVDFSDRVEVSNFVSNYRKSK
Numbers stand for hits; 0 = inactive; ? = inconclusive; - = not tested or not shown; ! = repeats disagree; [ ] = remark or other dose. Shown are actives, neighbours in structure and some others; about 2.3% of the full set was active somewhere.

SMILES	PfHsp90 set2	HIV Env fusion	Arr AP2 block	N-glyco inh	PAX8 inh HTS	Rtt109 Vps75
C[C@@H]1CN([C@H](C)CO)C(=O)c2cc(NC(=O)Nc3ccc4c(c3)OCO4)ccc2O[C@@H]1CN(C)Cc1ccccc1	-	0	-	-	0	-
O=C(C[C@H]1CC[C@H]2[C@@H](COC[C@@H](O)CN2S(=O)(=O)c2ccccc2Cl)O1)N1CCC(Cc2ccccc2)CC1	-	-	-	-	80	-
CC(C)NC(=O)Nc1ccc2c(c1)C(=O)N([C@@H](C)CO)C[C@@H](C)[C@@H](CN(C)Cc1ccc(C(=O)O)cc1)OCCCC[C@@H](C)O2	-	0	-	-	0	-
CC(=O)N1N=C(c2ccc(C(C)(C)C)cc2)OC1(C)C	0	-	0	0	70	0
C[C@@H]1CCCCO[C@@H](CN(C)Cc2ccc(Cl)c(Cl)c2)[C@H](C)CN([C@@H](C)CO)C(=O)c2cc(NS(=O)(=O)c3ccccc3)ccc2O1	-	0	-	-	95	-
CO[C@H]1CN(C)C(=O)c2ccc(NC(=O)c3nc4ccccc4s3)cc2OC[C@@H](C)NC[C@H]1C	-	0	-	-	-	-
O=C(Nc1ccccc1)N1CCCCN2[C@@H](CO)[C@@H](c3ccc(C#Cc4ccccc4)cc3)[C@@H]2C1	-	-	-	-	107	-
CC(C)(C)n1nnnc1C(c1cccs1)N(Cc1ccccc1)Cc1ccco1 (centres undefined)	0	-	0	0	-	0
O=[N+]([O-])c1nn(-c2ccc3c(c2)OCCO3)n(O)c1=Nc1ccccc1	0	0	0	0	0	0
CCCCNS(=O)(=O)c1ccc(NC(=O)C(Sc2ccccc2)c2ccccc2)cc1 (centres undefined)	0	-	0	0	72	0
O=C(C[C@H]1C=C[C@H](NC(=O)NC2CCCCC2)[C@H](CO)O1)NCc1ccc(F)cc1	-	0	-	-	0	-
CCc1ccc(/C=C/c2c[nH]c3ccccc23)[n+](CC)c1	0	0	0	0	67	0
Cc1cccc(CS(=O)(=O)c2nnc([C@H](Cc3ccccc3)NC(=O)OC(C)(C)C)o2)c1	112	-	0	0	-	0
Cc1nc2cc(-c3ccccc3)sc2c(=O)n1N	0	64	0	0	76	0
Nc1nc2c(ncn2[C@@H]2O[C@H](C(=O)NCC(c3ccccc3)c3ccccc3)[C@@H](O)[C@H]2O)c(=O)[nH]1	-	75.0	-	-	0	-
C[C@H](CO)N1C[C@H](C)[C@H](CN(C)C(=O)Cc2ccccn2)Oc2cc(-c3cccc(C(=O)N(C)C)c3)ccc2S1(=O)=O	-	0	-	-	-	-
O=C(Nc1cc(S(=O)(=O)N2CCOCC2)ccc1N1CCOCC1)c1ccc([N+](=O)[O-])s1	0	0	0	0	0	0
O=C(C[C@H]1CC[C@@H](NC(=O)Nc2cc(F)ccc2F)[C@H](CO)O1)NCCCN1CCOCC1	-	0	-	-	0	-
O=C(C1CCOCC1)N1CC(=O)N2[C@H](CO)[C@H](c3ccc(C#Cc4cccc(F)c4)cc3)[C@@H]2C1	-	-	-	-	0	-
COc1ccc(N(C(=O)CCl)C(C(=O)NC2CCCCC2)c2cccnc2)cc1 (centres undefined)	0	51	0	0	113	0
Cc1ccc(S(=O)(=O)N[C@@H]2CC[C@H](CCNC(=O)c3ccccc3F)O[C@H]2CO)cc1	-	66[16.7 µM]	-	-	0	-
C[C@H](CO)N1C[C@H](C)[C@@H](CN(C)Cc2ccc(-c3ccccc3)cc2)Oc2ccc(NC(=O)Cc3ccccc3)cc2CC1=O	-	0	-	-	94	-
CO[C@H]1CN(C)C(=O)c2ccc(NC(=O)C3CCC3)cc2OC[C@@H](C)N(Cc2nccs2)C[C@@H]1C	-	-	-	-	0	-
CCOC(=O)c1c(C)[nH]c(/C(C)=N/O)c1C	0	-	0	0	-	0
CC(=O)N/C(=C\c1ccccc1)C(=O)OCC(=O)NC(C)C12CC3CC(CC(C3)C1)C2 (centres undefined)	0	106	0	0	0	0
O=C1[C@@H]2[C@H](C(=O)N1C[C@@H](COCc1ccccc1)Oc1cccc3c1S(=O)(=O)N(CCc1ccc(F)cc1)C[C@H](COCc1ccccc1)O3)[C@@H]1C=C[C@H]2C1	-	0	-	-	0	-
CN1CCN(C(=O)C[C@@H]2CC[C@@H]3[C@H](COC[C@H](O)CN3C(=O)Nc3ccc(F)cc3)O2)CC1	-	0	-	-	0	-
CCC(C)(C)c1ccc(Oc2ccc(N)cc2)cc1	0	60.5	0	0	?	0
